Measured values reported in PMC11757046 (Journal of medicinal chemistry, 2025).

Legend:
Type in all cases: cell-based, human
SH-SY5Y cells [1] = assay: Detoxification of external aldehyde Ia; settings: then 20 μM Ia 24 h, relative to Ia only; for fold increase in cell viability against Ia: 1 mM detox agent 3 h
In short: (§1)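 SH-SY5Y cells grown in DMEM/F12 with 10% FBS and seeded in 96-well plates for ~48 h at 37 °C, 5% CO2. They were pretreated with the test compound in fresh medium, washed twice, then exposed to the aldehyde in medium at 37 °C. Viability was read by SRB at 510 and 565 nm, background-subtracted. Fold change is % viable over aldehyde-only wells. Mean ± SD, n = 6, one-way ANOVA.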

SH-SY5Y cells [2] = assay: NAD+/NADH ratio assay; settings: MPP+-inhibited cells; negative control 68%
SH-SY5Y cells [3] = assay: Intracellular reactive oxygen species assay; settings: for intracellular ROS level relative to untreated control: MPP+-inhibited cells, DCFDA fluorometric assay
SH-SY5Y cells [4] = assay: Detoxification of external aldehyde IIa; settings: IIa 150 μM; relative to IIa only
In short: as §1

SH-SY5Y cells [5] = assay: Protection of MPP+-inhibited cells; settings: then 1 mM MPP+ 24 h, relative to MPP+ only
SH-SY5Y cells [6] = assay: JC-10 mitochondrial membrane potential assay; settings: MPP+-inhibited cells
SH-SY5Y cells [7] = assay: Aldehyde quantification assay in MPP+-treated cells
[8] = Protection of MPP+-inhibited cells; settings: human

| Compound | fold increase in cell viability against Ia (SH-SY5Y cells [1]) | intracellular NAD+ content (NAD+ %) (SH-SY5Y cells [2]) | intracellular ROS level relative to untreated control (SH-SY5Y cells [3]) | fold improvement in cell viability against IIa (SH-SY5Y cells [4]) | fold increase in cell viability against MPP+ (SH-SY5Y cells [5]; 1 mM detox agent 3 h) | fold increase in cell viability against MPP+ (SH-SY5Y cells [5]; 50 μM detox agent 3 h) | MMP, red/green fluorescence ratio (JC-10) (SH-SY5Y cells [6]) | also measured |
| --- | --- | --- | --- | --- | --- | --- | --- | --- |
| NCCC(=O)N[C@@H](Cc1cnc[nH]1)C(=O)O [Car, carnosine] | 1.3 fold | negligible effect | 7.5 × | none of the conventional detox agents | 1.2 fold | – | – | – |
| N[C@@H](Cc1ccc(O)c(O)c1)C(=O)O [L-Dopa, levodopa] | – | – | – | none of the conventional detox agents | – | 1.2 fold | – | – |
| C[n+]1ccc(-c2ccccc2)cc1.[I-] [MPP^+, 1-methyl-4-phenylpyridinium iodide] | – | 27% | 9.1 × | – | – | – | 0.2 | aldehyde concentration relative to untreated cells (SH-SY5Y cells [7]): about 44 ×; aldehyde concentration in cells (SH-SY5Y cells [7]; Ir2mito used with HCOONa): 89 nmol/10^6 cells; viability at 24 h, 1 mM [8]: 54% |
| CC(C)(O)c1nc2ccc(Cl)cc2cc1N [Rep, reproxalap] | – | 41% | 5.1 × | none of the conventional detox agents | – | 1.3 fold | 0.4 | change in cell viability against Ia (SH-SY5Y cells [1]; 50 μM detox agent 3 h): negligible change |
| O=C1O[C@H]([C@@H](O)CO)C(O)=C1O [Asc, sodium ascorbate] | negligible change | – | – | none of the conventional detox agents | 1.1 fold | – | – | – |
| CCCCCC(O)C=CC=O (centres unmarked) [Ia, 4-hydroxynon-2-enal] | – | – | – | – | – | – | – | ROS levels after treatment with the aldehyde (SH-SY5Y cells [3]; SH-SY5Y cells treated with Ia): significantly increased ROS levels |
